{
  "source": "ChEMBL document CHEMBL4725387",
  "about": "“Synthesis and pharmacological evaluation of piperidine (piperazine)-amide substituted derivatives as multi-target antipsychotics” (Bioorg Med Chem Lett, 2020)",
  "key": {"[1]": {"target": "T1, 5-hydroxytryptamine receptor 1A (Homo sapiens, UniProt P08908)", "T1 sequence (P08908 whole entry)": "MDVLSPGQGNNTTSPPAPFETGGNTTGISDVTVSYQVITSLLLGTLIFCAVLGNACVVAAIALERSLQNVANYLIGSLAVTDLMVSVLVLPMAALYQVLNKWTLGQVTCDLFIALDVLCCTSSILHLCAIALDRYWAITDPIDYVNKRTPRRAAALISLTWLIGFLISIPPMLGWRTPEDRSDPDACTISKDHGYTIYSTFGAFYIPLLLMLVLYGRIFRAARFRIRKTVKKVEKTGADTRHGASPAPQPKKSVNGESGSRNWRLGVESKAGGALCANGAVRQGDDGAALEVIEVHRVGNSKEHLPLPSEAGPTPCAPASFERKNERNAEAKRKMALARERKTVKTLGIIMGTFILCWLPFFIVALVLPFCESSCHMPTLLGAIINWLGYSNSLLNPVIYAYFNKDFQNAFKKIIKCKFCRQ", "test": "Binding affinity to 5HT1A receptor (unknown origin)", "in_short": "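Radioligand displacement binding. Ki is the mean ± SEM of three experiments.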"}, "Rattus norvegicus": {"system": "Rattus norvegicus", "test": "Memory enhancement effect in rat assessed as increase in total exploratory time for novel objects at 0.01 mg/kg, po administered 1 hr prior to acquisition trial and measured after 24 hrs by novel object recognition test", "type": "functional, organism-based", "settings": "time 25.0 hrs", "in_short": "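Rat novel object recognition, n = 10. Oral dosing in 30% PEG 400 1 h before the acquisition trial with two identical objects. At 24 h one object was replaced by a novel one and exploration times were scored. Mean ± SEM, post-hoc Student's t-test versus vehicle.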"}, "[2]": {"target": "Voltage-gated inwardly rectifying potassium channel KCNH2 (Homo sapiens, UniProt Q12809)", "sequence (Q12809 whole entry)": "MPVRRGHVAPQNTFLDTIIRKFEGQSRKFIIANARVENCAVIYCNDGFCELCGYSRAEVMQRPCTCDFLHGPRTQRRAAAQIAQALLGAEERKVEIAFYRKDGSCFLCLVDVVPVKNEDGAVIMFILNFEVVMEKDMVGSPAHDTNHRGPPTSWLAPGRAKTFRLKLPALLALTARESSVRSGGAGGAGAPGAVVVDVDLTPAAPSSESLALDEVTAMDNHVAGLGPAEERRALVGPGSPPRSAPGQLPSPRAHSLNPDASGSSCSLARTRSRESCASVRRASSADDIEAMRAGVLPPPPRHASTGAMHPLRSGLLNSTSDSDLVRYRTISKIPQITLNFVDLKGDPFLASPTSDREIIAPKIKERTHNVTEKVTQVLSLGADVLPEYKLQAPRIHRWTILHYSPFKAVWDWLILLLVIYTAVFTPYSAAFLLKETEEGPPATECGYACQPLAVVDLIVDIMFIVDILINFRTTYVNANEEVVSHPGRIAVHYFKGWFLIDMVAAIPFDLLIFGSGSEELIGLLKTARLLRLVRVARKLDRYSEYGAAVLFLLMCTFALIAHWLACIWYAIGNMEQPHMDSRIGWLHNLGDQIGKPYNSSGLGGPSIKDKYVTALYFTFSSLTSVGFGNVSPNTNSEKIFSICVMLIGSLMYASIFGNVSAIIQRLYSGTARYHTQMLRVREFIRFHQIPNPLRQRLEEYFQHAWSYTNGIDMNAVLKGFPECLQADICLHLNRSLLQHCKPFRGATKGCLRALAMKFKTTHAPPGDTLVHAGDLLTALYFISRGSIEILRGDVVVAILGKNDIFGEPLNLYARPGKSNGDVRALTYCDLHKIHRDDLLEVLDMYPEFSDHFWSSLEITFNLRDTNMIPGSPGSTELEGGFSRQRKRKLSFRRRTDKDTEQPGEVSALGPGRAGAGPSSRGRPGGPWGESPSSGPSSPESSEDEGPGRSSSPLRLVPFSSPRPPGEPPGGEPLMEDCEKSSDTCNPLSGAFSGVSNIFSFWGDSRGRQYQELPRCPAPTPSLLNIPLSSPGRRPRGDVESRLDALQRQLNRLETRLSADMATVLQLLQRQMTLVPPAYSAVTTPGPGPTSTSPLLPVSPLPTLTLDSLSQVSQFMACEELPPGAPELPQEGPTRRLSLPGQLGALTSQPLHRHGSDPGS", "test": "Inhibition of human ERG by patch-clamp method"}},
  "note": "Active and inactive are the calls of the source. The calls are words filed in the database; no cut-off is given here.",
  "data": [
    {"smiles": "CC(=O)Nc1ccc(OCCCN2CCC(c3noc4cc(F)ccc34)CC2)cc1", "values": [
      {"measurement": "Ki", "setting": "[1]", "value": 3.5, "unit": "nM"},
      {"measurement": "Activity", "setting": "Rattus norvegicus", "value": "inactive"},
      {"measurement": "IC50", "setting": "[2]", "value": 2980, "unit": "nM"}
    ]}
  ]
}
